The values that follow come from ChEMBL document CHEMBL4477170, “Tricyclic Acylphloroglucinols from Hypericum lanceolatum and Regioselective Synthesis of Selancins A and B” (J Nat Prod, 2016).

SMILES strings stand for the structures. Activity calls are given as the source filed them. No cut-off for these calls is given here.

One assay relates to HT-29. Briefly: Cytotoxicity against human HT-29 cells assessed as cell growth inhibition at 10 uM by XTT assay. In kind it is functional, cell-based. An outline of the steps:
(§1)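 Modified XTT assay on HT-29 colon and PC-3 prostate cancer cell lines, measuring growth inhibition; isolated compounds tested up to 10 μM.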
A general note: Tetrazolium assays rely on reduction of a dye to a coloured formazan, in cell work by metabolically active cells.

A further assay has as its system PC-3. Briefly: Cytotoxicity against human PC3 cells assessed as cell growth inhibition at 10 uM by XTT assay. In kind it is functional, cell-based. An outline of the steps: as §1

For the molecule `CC[C@H](C)C(=O)c1c(O)c2c(c3c1OC(C)(C)C=C3)OC(C)(C)C=C2`, the “growth inhibition (GI)” value in the assay on HT-29 and in the assay with PC-3 was “inactive” throughout.

With `CC[C@H](C)C(=O)c1c(O)c2c(c3c1OC(C)(C)C(O)C3)OC(C)(C)C=C2` (stereo partly drawn), the “growth inhibition (GI)” value in the assay with HT-29 and in the assay on PC-3 was “inactive” throughout.

Consider `CC[C@H](C)C(=O)c1c(O)c2c(c3c1OC(C)(C)C=C3)OC(C)(C)[C@H](O)C2`, for which the “growth inhibition (GI)” value in the assay on HT-29 and in the assay on PC-3 was “inactive” each time.

As for `CC[C@H](C)C(=O)c1c(O)c2c(c3c1OC(C)(C)C=C3)OC(C)(C)[C@@H](O)C2=O`, the “growth inhibition (GI)” value in the assay with HT-29 and in the assay with PC-3 was “inactive” in each case.

Turning to `CC(C)C(=O)c1c(O)c2c(c3c1OC(C)(C)C(O)C3)OC(C)(C)C=C2` (stereo not drawn), the “growth inhibition (GI)” value in the assay with HT-29 and with PC-3 was “inactive” in each case.

`CC(C)C(=O)c1c(O)c2c(c3c1OC(C)(C)C=C3)OC(C)(C)[C@@H](O)C2=O`: the “growth inhibition (GI)” value in the assay on HT-29 and with PC-3 was “inactive” in each case.

With `CC(C)C(=O)c1c(O)c2c(c3c1OC(C)(C)C=C3)OC(C)(C)[C@H](O)[C@@H]2O` (relative stereo), the “growth inhibition (GI)” value in the assay with HT-29 and in the assay on PC-3 was “inactive” throughout.

Take `CC(C)C(=O)c1c(O)c2c(c3c1OC(C)(C)C=C3)OC(C)(C)C=C2`: the “growth inhibition (GI)” value with HT-29 and in the assay with PC-3 was “inactive” throughout.

For the molecule `CC(C)=CCC/C(C)=C/COc1cc(O)c2c(c1)C(=O)c1cc(C)cc(O)c1C2=O`, the “growth inhibition (GI)” value in the assay on HT-29 and in the assay on PC-3 was “inactive” in each case.
